Measured values as given in ChEMBL document CHEMBL1155020, “Trithiocarbonates as a novel class of HDAC inhibitors: SAR studies, isoenzyme selectivity, and pharmacological profiles” (J Med Chem, 2008).
Activity calls are given as the source filed them. The rule behind the calls is not given here.

Key:
[1] = tested on: HeLa; assay: Cytotoxicity against human HeLa cells after 72 hrs by alamar blue assay; format: functional, cell-based
Procedure, shortened: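 HeLa cells were seeded at densities allowing growth through 72 h of compound exposure at 37 °C, 5% CO2. Viability was read by Alamar Blue (resazurin) reduction. Replicate assays were averaged, and IC50 was taken from concentration-effect curves.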

[2] = molecular target: T1, Histone deacetylase 1 (Homo sapiens, UniProt Q13547); assay: Inhibition of recombinant HDAC1 expressed in HEK293 cells; format: cell-based
T1 sequence (Q13547 whole entry): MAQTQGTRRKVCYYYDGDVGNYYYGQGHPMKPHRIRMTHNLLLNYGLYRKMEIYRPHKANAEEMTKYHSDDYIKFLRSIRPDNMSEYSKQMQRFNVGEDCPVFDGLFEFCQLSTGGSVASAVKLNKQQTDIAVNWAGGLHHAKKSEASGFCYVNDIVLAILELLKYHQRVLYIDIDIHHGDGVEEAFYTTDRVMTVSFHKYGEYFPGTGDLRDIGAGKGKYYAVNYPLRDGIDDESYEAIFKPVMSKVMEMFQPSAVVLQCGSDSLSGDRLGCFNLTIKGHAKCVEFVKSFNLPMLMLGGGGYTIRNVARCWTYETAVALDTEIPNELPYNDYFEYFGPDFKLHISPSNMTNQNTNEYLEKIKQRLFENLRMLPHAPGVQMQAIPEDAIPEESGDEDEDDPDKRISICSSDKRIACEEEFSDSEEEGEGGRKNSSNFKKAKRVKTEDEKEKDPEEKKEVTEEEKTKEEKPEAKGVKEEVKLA

[3] = molecular target: T1, Histone deacetylase 1; assay: Inhibition of recombinant HDAC1 expressed in HEK293 cells using variable substrate concentration by Lineweaver-Burke plot; format: cell-based
Procedure, shortened: (§1)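 Inhibitor was used at 1/4, 1/2, 1, 2 and 4 times the IC50-derived concentration. Ki was obtained from Lineweaver-Burk plots, with y-axis intersection indicating substrate competition.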

[4] = molecular target: Histone deacetylase; assay: Inhibition of nuclear HDAC isolated from human HeLa cells; format: cell-based
[5] = molecular target: T2, Protein deacetylase HDAC6 (Homo sapiens, UniProt Q9UBN7); assay: Inhibition of recombinant HDAC6 expressed in HEK293 cells; format: cell-based
T2 sequence (Q9UBN7 whole entry): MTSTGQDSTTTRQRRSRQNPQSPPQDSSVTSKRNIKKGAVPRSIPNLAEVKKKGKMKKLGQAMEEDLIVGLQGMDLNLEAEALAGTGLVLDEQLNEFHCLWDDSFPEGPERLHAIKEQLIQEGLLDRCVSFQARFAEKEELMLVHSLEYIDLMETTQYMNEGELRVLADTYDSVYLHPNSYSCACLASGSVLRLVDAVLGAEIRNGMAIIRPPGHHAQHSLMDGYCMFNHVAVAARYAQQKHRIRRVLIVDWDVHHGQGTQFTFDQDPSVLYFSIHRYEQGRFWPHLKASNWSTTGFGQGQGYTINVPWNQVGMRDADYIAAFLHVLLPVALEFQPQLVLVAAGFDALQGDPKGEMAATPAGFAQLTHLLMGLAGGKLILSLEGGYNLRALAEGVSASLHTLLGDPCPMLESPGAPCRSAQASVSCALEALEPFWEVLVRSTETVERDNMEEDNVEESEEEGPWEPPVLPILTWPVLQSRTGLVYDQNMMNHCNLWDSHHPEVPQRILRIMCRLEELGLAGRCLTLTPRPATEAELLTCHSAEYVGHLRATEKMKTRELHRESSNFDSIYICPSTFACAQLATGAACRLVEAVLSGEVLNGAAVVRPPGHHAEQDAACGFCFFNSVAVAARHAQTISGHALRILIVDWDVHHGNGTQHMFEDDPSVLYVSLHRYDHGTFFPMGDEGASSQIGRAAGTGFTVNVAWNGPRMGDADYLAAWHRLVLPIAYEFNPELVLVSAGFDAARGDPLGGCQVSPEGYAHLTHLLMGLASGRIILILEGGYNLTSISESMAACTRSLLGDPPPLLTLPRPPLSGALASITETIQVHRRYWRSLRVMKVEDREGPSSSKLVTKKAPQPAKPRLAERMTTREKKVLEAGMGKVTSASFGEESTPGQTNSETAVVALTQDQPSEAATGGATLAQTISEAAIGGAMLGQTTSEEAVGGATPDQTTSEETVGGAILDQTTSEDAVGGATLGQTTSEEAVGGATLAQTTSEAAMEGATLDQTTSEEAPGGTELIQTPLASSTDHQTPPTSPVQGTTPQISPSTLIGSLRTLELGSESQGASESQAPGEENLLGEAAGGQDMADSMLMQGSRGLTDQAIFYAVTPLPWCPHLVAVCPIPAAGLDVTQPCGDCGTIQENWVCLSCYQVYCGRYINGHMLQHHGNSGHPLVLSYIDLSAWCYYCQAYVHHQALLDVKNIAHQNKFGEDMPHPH

[6] = molecular target: Histone deacetylase; assay: Inhibition of HDAC in human HeLa cells; format: cell-based
[7] = molecular target: T3, Histone deacetylase (Homo sapiens) (UniProt Q13547+O15379+Q9UBN7+Q92769+Q9UQL6+Q8WUI4+Q9BY41+Q96DB2+P56524+Q9UKV0+Q969S8); assay: Inhibition of HDAC in human RKO cells assessed as induction of histone H3 lysine 1 to 20 hyperacetylation at 1 to 10 uM after 24 hrs by Western blotting; format: cell-based
Procedure, shortened: (§2)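 RKO cells were treated for 24 h with compound at 1, 3 and 10 µM. Lysates were run on SDS-PAGE and Western blots probed for histone H3 S10 phosphorylation and histone H3 K1-20 acetylation, with β-actin reprobe as control.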

[8] = molecular target: T3, Histone deacetylase (Homo sapiens); assay: Inhibition of HDAC in human RKO cells assessed as induction of histone H3 serine 10 phosphorylation at 1 to 10 uM after 24 hrs by Western blotting; format: cell-based; procedure, shortened: as §2
[9] = molecular target: Histone deacetylase; assay: Inhibition of HDAC in human HeLa cells assessed as induction of histone H3 hyperacetylation after 24 hrs; format: cell-based
[10] = molecular target: T2, Protein deacetylase HDAC6; assay: Inhibition of recombinant HDAC6 expressed in HEK293 cells using variable substrate concentration by Lineweaver-Burke plot; format: cell-based; procedure, shortened: as §1
[11] = molecular target: T4, Protein deacetylase HDAC6 (Homo sapiens) (UniProt Q9UBN7); assay: Inhibition of HDAC6 in human A549 NSCLC cells assessed as induction of alpha-tubulin hyperacetylation at 10 uM after 24 hrs by Western blotting; format: cell-based
T4 sequence (whole entry): T2 sequence (Q9UBN7 whole entry)
Procedure, shortened: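 A549 NSCLC cells were exposed to compound for 24 h and lysed. Western blots were probed for acetylated α-tubulin and acetylated histone H3 K1-20, then reprobed with histone H3 and α-tubulin antibodies as controls.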

[12] = tested on: RKO; assay: Induction of apoptosis in human RKO cells assessed as accumulation at subG1 phase by flow cytometry; format: functional, cell-based
Procedure, shortened: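 RKO cells were seeded at 5 × 10^5 per 10 cm dish and grown for 24 h in log phase. They were then exposed to compound at 1 and 10 µM for 24 h. Flow cytometry assigned cells to subG1 (apoptosis), G1 (2N), S and G2/M (4N).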

[13] = tested on: RKO; assay: Cytotoxicity against arrested non proliferative human RKO cells after 24 hrs; format: functional, cell-based; conditions: in the assay text read “after 72 hrs” for “after 24 hrs”
Procedure, shortened: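 Alamar Blue (resazurin) read-out of metabolic activity. RKO p21waf1 transfectant cells were arrested by inducing p21waf1 with 10 µM ponasterone A for 24 h, then seeded at 2 × 10^4 cells/well and treated with compound. IC50 was taken from the concentration-effect curve.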

[14] = tested on: RKO; assay: Induction of apoptosis in human RKO cells at 10 uM after 24 hrs by flow cytometry
[15] = tested on: HeLa; assay: Cytotoxicity against human HeLa cells at 50 uM after 72 hrs by alamar blue assay; format: functional
[16] = molecular target: T1, Histone deacetylase 1; assay: Inhibition of recombinant HDAC1 expressed in HEK293 cells at 30 uM; format: cell-based
[17] = molecular target: T3, Histone deacetylase (Homo sapiens); assay: Inhibition of nuclear HDAC isolated from human HeLa cells at 30 uM; format: cell-free
[18] = molecular target: T3, Histone deacetylase (Homo sapiens); assay: Inhibition of nuclear HDAC isolated from human HeLa cells at 32 uM; format: cell-free
[19] = molecular target: T4, Protein deacetylase HDAC6 (Homo sapiens); assay: Inhibition of recombinant HDAC6 expressed in HEK293 cells at 32 uM; format: cell-based
[20] = molecular target: T1, Histone deacetylase 1; assay: Inhibition of recombinant HDAC1 expressed in HEK293 cells at 32 uM; format: cell-based
[21] = molecular target: T3, Histone deacetylase (Homo sapiens); assay: Inhibition of HDAC in human HeLa cells at 50 uM; format: cell-based
Procedure, shortened: (§3)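 HeLa cells were seeded at 5 × 10^3/well, grown for 24 h, and exposed to compound for 3 h. Cell-permeable Boc-K(Ac)-AMC was added for a further 3 h. Lysis/developer buffer containing trypsin and 10 µM TSA followed, with 3 h incubation. AMC fluorescence was read at ex 355/em 460 nm, and % inhibition was given at the stated concentration.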

[22] = molecular target: T3, Histone deacetylase (Homo sapiens); assay: Inhibition of HDAC in human HeLa cells at 32 uM; format: cell-based; procedure, shortened: as §3
[23] = molecular target: T3, Histone deacetylase (Homo sapiens); assay: Inhibition of HDAC in human HeLa cells assessed as induction of histone H3 hyperacetylation at 50 uM after 24 hrs by Western blotting; format: cell-based
Procedure, shortened: (§4)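 HeLa cells were treated with compound at 5 and 50 µM for 24 h, then lysed in Tris pH 8 RIPA-type buffer. Equal protein amounts were separated by SDS-PAGE and blotted to PVDF. Blots were probed for acetylated histone H3 K1-20 and p21waf1, then reprobed for β-actin as loading control.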

[24] = molecular target: T3, Histone deacetylase (Homo sapiens); assay: Inhibition of HDAC in human HeLa cells assessed as induction of p21waf1 at 50 uM after 24 hrs by Western blotting; format: cell-based; procedure, shortened: as §4

| Compound | IC50 [2] [nM] | IC50 [4] [nM] | IC50 [5] [nM] | IC50 [6] [nM] | IC50 [1] [nM] | other results |
| --- | --- | --- | --- | --- | --- | --- |
| CCSC(=S)SCC(=O)c1ccc(CC(=O)NCc2ccccc2)s1 | 762 | 38 | 250 | 9840 | 710 | Activity [7]: Active; Activity [8]: Active; EC50 [9]: 2400 nM |
| CCSC(=S)SCC(=O)c1ccc(C(=O)Nc2ccc(Cl)cc2)cc1 | – | 79 | 1450 | – | – | inhibition at 50 µM [15]: 0%; inhibition [16]: 1% |
| CCNC(=S)NCC(=O)c1ccc(OC)cc1 | – | – | – | – | 5810 | inhibition [17]: -6% |
| CCSC(=S)SCC(=O)c1ccn(S(=O)(=O)c2ccccc2)c1 | – | – | – | – | – | Ki [10]: 140 nM |
| CCOC(=S)SCC(=O)c1ccc(NC(C)=O)cc1 | 536 | 386 | 90 | 26200 | 3610 | Activity [7]: Active; Activity [8]: Active; EC50 [9]: 2900 nM; Activity [14]: Active |
| CCSC(=S)NCC(=O)c1ccc(OC)cc1 | – | – | – | – | – | inhibition at 50 µM [15]: 26%; inhibition [18]: -3%; inhibition [19]: -8% |
| CCSC(=S)SCC(=O)c1ccc(-c2ccc(CNc3cnc4ccccc4c3)cn2)s1 | 555 | 8 | 438 | 683 | 2700 | EC50 [9]: 4800 nM; Activity [14]: Active |
| CCSC(=S)OCC(=O)c1ccc(OC)cc1 | – | – | – | – | 2990 | inhibition [18]: 16%; inhibition [20]: 6%; inhibition [21]: 28%; inhibition [19]: 16% |
| COc1ccc(C(=O)CSC(=S)N2CCOCC2)cc1 | – | – | – | – | – | inhibition [18]: 2%; inhibition [20]: 0%; inhibition [22]: 0%; inhibition [19]: -2% |
| CCSC(=S)SCC(=O)c1ccc(C(=O)NCc2ccccc2)cc1 | 5780 | 90 | 830 | 1500 | 23900 | – |
| CCSC(=S)SCC(=O)c1ccc(NC(=O)Nc2ccccc2)cc1 | 18800 | 40 | 606 | 1190 | 20200 | – |
| CCSC(=S)SCC(=O)c1cccc(S(=O)(=O)Nc2ccc3c(c2)OCO3)c1 | 501 | 14 | 431 | 1860 | 9180 | Activity [23]: Active; Activity [24]: Active |

More lines, main results first:

| IC50 [2] [nM] | IC50 [4] [nM] | IC50 [5] [nM] | IC50 [6] [nM] | Compound | IC50 [1] [nM] | other results |
| --- | --- | --- | --- | --- | --- | --- |
| 385 | 18 | 204 | 624 | CCSC(=S)SCC(=O)c1ccc(CC(=O)NCCOc2ccccc2)s1 | 5780 | Ki [3]: 460 nM |
| 1220 | 120 | 65 | 964 | CCSC(=S)SCC(=O)c1cccc(NC(=O)c2ccccc2)c1 | 8230 | Ki [10]: 110 nM; Activity [11]: Active |
| 6990 | 375 | 1250 | 81200 | CCSC(=S)SCC(=O)c1ccc(C)cc1 | – | EC50 [9]: 4800 nM; Activity [12]: Active; Activity [13]: Active; Activity [14]: Active |
| 251 | 10 | 116 | 7530 | CCSC(=S)SCC(=O)c1ccc(CC(=O)Nc2ccc(OC)cc2)s1 | 6610 | EC50 [9]: 760 nM |
| 5330 | 110 | 2040 | – | CCSC(=S)SCC(=O)c1cccc(S(=O)(=O)N(C)c2ccc(OC)cc2)c1 | – | inhibition at 50 µM [15]: 43% |
| 1380 | 811 | 448 | 4720 | CCOC(=S)SCC(=O)c1ccc(OC)cc1 | 4640 | – |
| 7120 | 719 | 346 | 2070 | CCSC(=S)SCC(=O)c1ccc(CNC(C)=O)cc1 | 17900 | – |
